Reference: ChEMBL document CHEMBL4689842, “EUbOPEN Chemogenomics Library wave 1” (2021)

Test system: Fibroblast
Test: Multiplex assay against human fibroblast
Assay type: toxicity, cell-based
How it was run: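 Per cents of healthy-nucleus cells form the tubulin, mitochondrial-mass and membrane-permeability phenotype values. Live cells were stained at seeding with Hoechst33342, BioTracker Green Microtubule Cytoskeleton Dye, MitoTracker Red and Annexin V Alexa Fluor 680. After compound addition they were imaged on a CQ1 microscope at 37°C and 5% CO2, and CellPathfinder machine-learning gating split them into Hoechst high-intensity objects or normal cells, normal cells into healthy, pyknosed or fragmented nuclei, and pyknosed cells into mitotic or apoptotic.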

[1] = 12 h, 1 µM, compound concentration 1 uM, replicate 1
[2] = 12 h, 1 µM, compound concentration 1 uM, replicate 2
[3] = 12 h, 10 µM, compound concentration 10 uM, replicate 1
[4] = 12 h, 10 µM, compound concentration 10 uM, replicate 2
[5] = 24 h, 1 µM, compound concentration 1 uM, replicate 1
[6] = 24 h, 1 µM, compound concentration 1 uM, replicate 2
[7] = 24 h, 10 µM, compound concentration 10 uM, replicate 1
[8] = 24 h, 10 µM, compound concentration 10 uM, replicate 2
[9] = 48 h, 1 µM, compound concentration 1 uM, replicate 1
[10] = 48 h, 1 µM, compound concentration 1 uM, replicate 2
[11] = 48 h, 10 µM, compound concentration 10 uM, replicate 1
[12] = 48 h, 10 µM, compound concentration 10 uM, replicate 2

## CC(/C=C1\SC(=S)N(CCCC(=O)Nc2ccc(C(=O)O)c(O)c2)C1=O)=C\c1ccccc1
[1]
  Population Apoptotic (%): 59%
  Population Fragmented Nuclei (%): 22%
  Population Healthy Nuclei (%): 47%
  Population Hoechst High Intensity Objects (%): 11%
  Population Membrane Permeable-Phenotype (%): 31%
  Population Mitochondria Different-Phenotype (%): 4%
  Population Mitotic Cells (%): 40%
  Population Normal (%): 88%
  Population Pyknosed Nuclei (%): 29%
  Population Tubulin-Different-Phenotype (%): 38%
  Total Cell Count: 167
[2]
  Population Apoptotic (%): 33%
  Population Fragmented Nuclei (%): 10%
  Population Healthy Nuclei (%): 81%
  Population Hoechst High Intensity Objects (%): 6%
  Population Membrane Permeable-Phenotype (%): 7%
  Population Mitochondria Different-Phenotype (%): 7%
  Population Mitotic Cells (%): 66%
  Population Normal (%): 93%
  Population Pyknosed Nuclei (%): 7%
  Population Tubulin-Different-Phenotype (%): 7%
  Total Cell Count: 65
[3]
  Population Apoptotic (%): 62%
  Population Fragmented Nuclei (%): 32%
  Population Healthy Nuclei (%): 48%
  Population Hoechst High Intensity Objects (%): 61%
  Population Membrane Permeable-Phenotype (%): 40%
  Population Mitochondria Different-Phenotype (%): 9%
  Population Mitotic Cells (%): 37%
  Population Normal (%): 38%
  Population Pyknosed Nuclei (%): 18%
  Population Tubulin-Different-Phenotype (%): 54%
  Total Cell Count: 331
[4]
  Population Apoptotic (%): 44%
  Population Fragmented Nuclei (%): 17%
  Population Healthy Nuclei (%): 72%
  Population Hoechst High Intensity Objects (%): 7%
  Population Membrane Permeable-Phenotype (%): 6%
  Population Mitochondria Different-Phenotype (%): 6%
  Population Mitotic Cells (%): 55%
  Population Normal (%): 92%
  Population Pyknosed Nuclei (%): 10%
  Population Tubulin-Different-Phenotype (%): 9%
  Total Cell Count: 88
[5]
  Population Apoptotic (%): 54%
  Population Fragmented Nuclei (%): 23%
  Population Healthy Nuclei (%): 50%
  Population Hoechst High Intensity Objects (%): 7%
  Population Membrane Permeable-Phenotype (%): 29%
  Population Mitochondria Different-Phenotype (%): 1%
  Population Mitotic Cells (%): 45%
  Population Normal (%): 92%
  Population Pyknosed Nuclei (%): 25%
  Population Tubulin-Different-Phenotype (%): 37%
  Total Cell Count: 155
[6]
  Population Fragmented Nuclei (%): 12%
  Population Healthy Nuclei (%): 76%
  Population Hoechst High Intensity Objects (%): 6%
  Population Membrane Permeable-Phenotype (%): 4%
  Population Mitochondria Different-Phenotype (%): 10%
  Population Normal (%): 93%
  Population Pyknosed Nuclei (%): 10%
  Population Tubulin-Different-Phenotype (%): 12%
  Total Cell Count: 64
[7]
  Population Apoptotic (%): 53%
  Population Fragmented Nuclei (%): 32%
  Population Healthy Nuclei (%): 45%
  Population Hoechst High Intensity Objects (%): 57%
  Population Membrane Permeable-Phenotype (%): 44%
  Population Mitochondria Different-Phenotype (%): 6%
  Population Mitotic Cells (%): 46%
  Population Normal (%): 42%
  Population Pyknosed Nuclei (%): 22%
  Population Tubulin-Different-Phenotype (%): 44%
  Total Cell Count: 326
[8]
  Population Apoptotic (%): 44%
  Population Fragmented Nuclei (%): 9%
  Population Healthy Nuclei (%): 83%
  Population Hoechst High Intensity Objects (%): 4%
  Population Membrane Permeable-Phenotype (%): 5%
  Population Mitochondria Different-Phenotype (%): 14%
  Population Mitotic Cells (%): 55%
  Population Normal (%): 95%
  Population Pyknosed Nuclei (%): 7%
  Population Tubulin-Different-Phenotype (%): 14%
  Total Cell Count: 115
[9]
  Population Apoptotic (%): 62%
  Population Fragmented Nuclei (%): 34%
  Population Healthy Nuclei (%): 52%
  Population Hoechst High Intensity Objects (%): 14%
  Population Membrane Permeable-Phenotype (%): 30%
  Population Mitochondria Different-Phenotype (%): 3%
  Population Mitotic Cells (%): 37%
  Population Normal (%): 85%
  Population Pyknosed Nuclei (%): 12%
  Population Tubulin-Different-Phenotype (%): 33%
  Total Cell Count: 146
[10]
  Population Apoptotic (%): 100%
  Population Fragmented Nuclei (%): 15%
  Population Healthy Nuclei (%): 81%
  Population Hoechst High Intensity Objects (%): 12%
  Population Membrane Permeable-Phenotype (%): 18%
  Population Mitochondria Different-Phenotype (%): 1%
  Population Mitotic Cells (%): 0%
  Population Normal (%): 87%
  Population Pyknosed Nuclei (%): 2%
  Population Tubulin-Different-Phenotype (%): 35%
  Total Cell Count: 127
[11]
  Population Apoptotic (%): 69%
  Population Fragmented Nuclei (%): 49%
  Population Healthy Nuclei (%): 40%
  Population Hoechst High Intensity Objects (%): 55%
  Population Membrane Permeable-Phenotype (%): 37%
  Population Mitochondria Different-Phenotype (%): 13%
  Population Mitotic Cells (%): 30%
  Population Normal (%): 44%
  Population Pyknosed Nuclei (%): 9%
  Population Tubulin-Different-Phenotype (%): 54%
  Total Cell Count: 297
[12]
  Population Apoptotic (%): 33%
  Population Fragmented Nuclei (%): 23%
  Population Healthy Nuclei (%): 72%
  Population Hoechst High Intensity Objects (%): 12%
  Population Membrane Permeable-Phenotype (%): 14%
  Population Mitochondria Different-Phenotype (%): 4%
  Population Mitotic Cells (%): 66%
  Population Normal (%): 87%
  Population Pyknosed Nuclei (%): 4%
  Population Tubulin-Different-Phenotype (%): 38%
  Total Cell Count: 74
